The source of these data is ChEMBL document CHEMBL3272032, “Antifolate studies. Activities of 40 potential antimalarial compounds against sensitive and chlorguanide triazine resistant strains of folate-requiring bacteria and Escherichia coli” (J Med Chem, 1977).

The subject of experiment [1] is Enterococcus faecium. Briefly: Antibacterial activity against chlorguanide triazine-resistant Streptococcus faecium ATCC 8043 assessed as reduction in growth in presence of 0.002 ug/ml folic acid. The format is functional, organism-based. An outline of the steps:
(§1)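 Folate-requiring strains grown in medium with folic acid, 0.002 µg/ml for S. faecium and 0.001 µg/ml for L. casei; P. cerevisiae given folinic acid, 0.001 µg/ml. Resistant substrains came from serial transfer in rising chlorguanide triazine, and the most resistant were used. Compounds tested up to 1000 µg/ml, or 100 µg/ml when supply was limited. Growth read as Klett turbidity; IC50 is the µM concentration giving 50% growth inhibition.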

The subject of experiment [2] is Lacticaseibacillus casei. Briefly: Antibacterial activity against sensitive Lactobacillus casei ATCC 7469 assessed as reduction in growth in presence of 0.001 ug/ml folic acid. In kind it is functional, organism-based. An outline of the steps:
(§2)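 Folate-requiring strains in the medium of the earlier assay method. Folic acid was 0.002 μg/ml for S. faecium and 0.001 μg/ml for L. casei. Turbidity read on a Klett-Summerson colorimeter. IC50 is the micromolar concentration reducing growth to 50% of control. Top concentration was 1000 μg/ml, or 100 μg/ml if supply was limited.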

Experiment [3] deals with Lacticaseibacillus casei. Briefly: Antibacterial activity against chlorguanide triazine-resistant Lactobacillus casei ATCC 7469 assessed as reduction in growth in presence of 0.001 ug/ml folic acid. In kind it is functional, organism-based. An outline of the steps: as §1
For experiment [4], the system named is Pediococcus. Kind of experiment: Antibacterial activity against sensitive Pediococcus cerevisiae ATCC 808 assessed as reduction in growth in presence of 0.001 ug/ml folinic acid. In kind it is functional. The essentials:
(§3)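 P. cerevisiae grown with folinic acid at 0.001 μg/ml in the earlier-described medium. Turbidity read on a Klett-Summerson colorimeter. IC50 is the micromolar concentration reducing growth to 50% of control. Top concentration was 1000 μg/ml, or 100 μg/ml when supply was limited.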

The test system of experiment [5] is Pediococcus. Kind of experiment: Antibacterial activity against chlorguanide triazine-resistant Pediococcus cerevisiae ATCC 808 assessed as reduction in growth in presence of 0.001 ug/ml folinic acid. In kind it is functional. An outline of the steps: as §1
In experiment [6] the test system is Escherichia coli. Briefly: Antibacterial activity against sensitive Escherichia coli ATCC 10536 assessed as reduction in growth in presence of p-aminobenzoic acid. The format is functional, organism-based. The essentials: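 Reversal test. Drug inhibition was challenged with PABA in Sahyun et al. medium plus 0.6% acid-hydrolyzed casein. Growth read as turbidity on a Klett-Summerson colorimeter. Scored as reversal or nonreversal of the drug inhibition.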

In experiment [7] the test system is Plasmodium berghei. Briefly: Antimalarial activity against Plasmodium berghei infected in sc dosed mouse assessed as active dose required to increase of 100% in mean survival time. The following applies: read-out: MED. In kind it is functional. An outline of the steps: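 Mice received a standard blood-induced P. berghei inoculum and were then treated with one subcutaneous dose of compound suspended in peanut oil. The minimum active dose is the lowest dose that raised mean survival time by 100%.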

For experiment [8], the system named is Plasmodium berghei. Briefly: Antimalarial activity against Plasmodium berghei infected in sc dosed mouse assessed as dose required to survivors for period of 60 days. In kind it is functional. The essentials:
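Mice infected with a blood-induced P. berghei inoculum were given one subcutaneous dose in peanut oil. Survivors at 60 days counted as cured. The minimum curative dose is the lowest dose that cured any mouse.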

The subject of experiment [9] is Enterococcus faecium. Briefly: Antibacterial activity against sensitive Streptococcus faecium ATCC 8043 assessed as reduction in growth. In kind it is functional, organism-based. An outline of the steps:
as §1

Experiment [10] has as its system Enterococcus faecium. Kind of experiment: Antibacterial activity against chlorguanide triazine-resistant Streptococcus faecium ATCC 8043 assessed as reduction in growth. In kind it is functional, organism-based. The essentials: as §1
Experiment [11] has as its system Enterococcus faecium. Kind of experiment: Fold increase in resistance, ratio of IC50 for chlorguanide triazine-resistant Streptococcus faecium ATCC 8043 to IC50 for sensitive Streptococcus faecium ATCC 8043. The format is functional. An outline of the steps:
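Resistant S. faecium substrain raised by serial transfer in increasing chlorguanide triazine. IC50 (µM, 50% growth inhibition by turbidity) was found for resistant and parent strains in folic acid (0.002 µg/ml) medium. Fold increase taken as IC50 resistant / IC50 sensitive.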

In experiment [12] the test system is Lacticaseibacillus casei. Briefly: Antibacterial activity against sensitive Lactobacillus casei ATCC 7469 assessed as reduction. The format is functional, organism-based. The essentials: as §1
For experiment [13], the system named is Lacticaseibacillus casei. Briefly: Antibacterial activity against chlorguanide triazine-resistant Lactobacillus casei ATCC 7469 assessed as reduction in growth. In kind it is functional, organism-based. An outline of the steps:
as §1

Experiment [14] relates to Lacticaseibacillus casei. Briefly: Fold increase in resistance, ratio of IC50 for chlorguanide triazine-resistant Lactobacillus casei ATCC 7469 to IC50 for sensitive Lactobacillus casei ATCC 7469. In kind it is functional. The essentials:
(§4)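 Resistant substrains were made by serial transfer in rising concentrations of cycloguanil, and the most resistant isolate of each organism was used. Both strains were assayed turbidimetrically under identical conditions. FIR = IC50 of the resistant strain divided by IC50 of the sensitive parent.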

The nature of experiment [15]: Antibacterial activity against sensitive Pediococcus cerevisiae ATCC 808 assessed as reduction. The format is functional. An outline of the steps: as §3
Experiment [16] can be described thus: Antibacterial activity against chlorguanide triazine-resistant Pediococcus cerevisiae ATCC 808 assessed as reduction in growth. In kind it is functional. An outline of the steps: as §1
The subject of experiment [17] is Pediococcus. Briefly: Fold increase in resistance, ratio of IC50 for chlorguanide triazine-resistant Pediococcus cerevisiae ATCC 808 to IC50 for sensitive Pediococcus cerevisiae ATCC 808. The format is functional. An outline of the steps: as §4
Experiment [18] relates to Escherichia coli. Kind of experiment: Antibacterial activity against sensitive Escherichia coli ATCC 10536 assessed as reduction in growth. The format is functional, organism-based. The essentials:
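Growth inhibition in Sahyun et al. medium plus 0.6% acid-hydrolyzed casein. Growth read as turbidity on a Klett-Summerson photoelectric colorimeter. IC50 is the micromolar concentration giving 50% growth inhibition. Top concentration was 1000 μg/ml, or 100 μg/ml when compound was limited.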

In experiment [19] the test system is Enterococcus faecium. Briefly: Antibacterial activity against sensitive Streptococcus faecium ATCC 8043 assessed as reduction in growth in presence of 0.002 ug/ml folic acid. The format is functional, organism-based. The essentials: as §2

Molecules are shown by their SMILES. Calls of active or inactive are those of the source. No cut-off for these calls is given here. Some results are limits rather than exact numbers.

In the case of `CN(Cc1cnc2nc(N)nc(N)c2n1)c1ccc(C(=O)N[C@@H](CCC(=O)O)C(=O)O)cc1` [METHOTREXATE], the inhibition result in experiment [1], in experiment [2], in experiment [3], in experiment [6] and in experiment [19] was “Active” throughout. Moreover, the inhibition entry in experiment [4] and in [5] was “inactive” each time. For the same compound, the minimal effective dose in [7] is greater than 640 mg/kg. Also, in [8], the MCD is greater than 640 mg/kg. In addition, the half-maximal inhibitory concentration (IC50) (as a rule, the midpoint of a concentration-inhibition curve) in [9] amounted to 2 nM; in experiment [10], 10 nM; in experiment [12], 0.06 nM; in [13] it was 0.01 nM; in [15], 400 nM; in experiment [16], 1500 nM. In experiment [18], the IC50 was found to be 143000 nM. The “Ratio IC50” value in experiment [11] is listed as 5; in [14] it was 0.17; in [17], 4.

`Nc1nc(N)c2cc(Sc3ccc(Cl)cc3)ccc2n1`: the inhibition entry in [1], in experiment [2], in experiment [3], in [4], in [5] and in experiment [19] was “inactive” throughout. Moreover, in experiment [6], the inhibition result was “Active”. For the same compound, the minimal effective dose in experiment [7] is 5 mg/kg. Further, the MCD in experiment [8] came to 40 mg/kg. Further, the IC50 in [9] came out at 1 nM; in [10], 180 nM; in [12] it was 28 nM; in experiment [13], 10 nM; in experiment [15] it was 28 nM; in experiment [16], 400 nM. The IC50 in experiment [18] was determined as 400 nM. Also, the “Ratio IC50” value in experiment [11] was 180; in experiment [14], 0.36; in experiment [17], 14.3.

For the compound `CCc1nc(N)nc(N)c1-c1ccc(Cl)cc1` [PYRIMETHAMINE], the inhibition result in [1], in [2], in [3], in experiment [4], in experiment [5] and in experiment [19] was “inactive” each time. Besides, in experiment [6], the inhibition result is “Active”. The minimal effective dose in experiment [7] turned out to be 10 mg/kg. In experiment [8], the MCD was 40 mg/kg. Besides, the IC50 in experiment [9] came to 8 nM; in experiment [10] it was 10500 nM; in [12] it was 5100 nM; in experiment [13], 240 nM; in experiment [15], 4000 nM; in experiment [16], 12000 nM. In experiment [18], the IC50 was found to be 76000 nM. In addition, the “Ratio IC50” value in experiment [11] came out at 1300; in [14], 0.05; in [17], 3.

As to `CCCCN(CCCC)CC(O)c1cc(-c2ccc(Cl)c(Cl)c2)nc2c(Cl)cc(Cl)cc12` (stereo not drawn), the inhibition result in [1], in experiment [2], in experiment [3], in experiment [4], in experiment [5] and in experiment [6] was “Active” each time. For the same compound, the inhibition result in experiment [19] was “Active”. Also, the minimal effective dose in [7] worked out at 5 mg/kg. Moreover, the MCD in [8] came to 20 mg/kg. Besides, the half-inhibitory concentration (IC50) in experiment [9] worked out at 327000 nM; in [10], 572000 nM; in [12], 170000 nM; in experiment [13], 250000 nM; in experiment [15], 290000 nM; in [16] it was 354000 nM. Further, the IC50 in experiment [18] is 182000 nM. Besides, the “Ratio IC50” value was 2 in [11], 2 in experiment [14] and 1 in experiment [17].

With `Nc1nc(N)c2cc(NCc3ccc(Cl)c(Cl)c3)ccc2n1`, the inhibition result in experiment [1], in [2], in experiment [3], in experiment [4], in experiment [5] and in [19] was “inactive” each time. Also, the inhibition entry in experiment [6] was “Active”. For the same compound, the minimal effective dose in experiment [7] worked out at 20 mg/kg. Further, in [8], the MCD stood at 80 mg/kg. Besides, the IC50 was 6 nM in experiment [9]; 2000 nM in experiment [10]; 400 nM in [12]; 30 nM in experiment [13]; 200 nM in experiment [15]; 700 nM in experiment [16]. Also, the 50% inhibitory concentration (IC50) in experiment [18] worked out at 33000 nM. Also, the “Ratio IC50” value in experiment [11] was 330; in experiment [14] it was 0.08; in [17], 3.5.

As to `CC(C)c1nc2nc(N)nc(N)c2nc1C(C)C`, the inhibition result in experiment [1], in experiment [2], in experiment [3], in experiment [4], in experiment [5] and in [19] was “inactive” each time. Also, the inhibition entry in [6] is “Active”. Further, in [7], the minimal effective dose worked out at 640 mg/kg. Moreover, the MCD in experiment [8] came to 640 mg/kg. Besides, the IC50 in [9] turned out to be 5 nM; in experiment [10], 300 nM; in [12], 3200 nM; in [13], 500 nM; in experiment [15] it was 70 nM; in experiment [16], 500 nM. In addition, the concentration for half-maximal inhibition (IC50) in experiment [18] was 8100 nM. The “Ratio IC50” value in [11] amounted to 60; in experiment [14] it was 0.16; in [17], 7.

As to `Nc1nc(N)c2cc(S(=O)(=O)c3ccc4ccccc4c3)ccc2n1`, the inhibition entry in experiment [1], in [2], in [3], in experiment [4], in experiment [5] and in [19] was “inactive” in each case. For the same compound, in [6], the inhibition entry is “Active”. Also, the minimal effective dose in experiment [7] was 0.63 mg/kg. Also, in experiment [8], the MCD came to 1.25 mg/kg. In addition, the IC50 in experiment [9] stood at 2 nM; in experiment [10] it was 80 nM; in [12] it was 40 nM; in [13], 9 nM; in [15], 2 nM; in experiment [16], 50 nM. The half-maximal inhibitory concentration (IC50) in [18] is less than 200 nM. For the same compound, the entries for the “Ratio IC50” value in experiment [11], in experiment [14] and in experiment [17] were 40, 0.23 and 25, respectively.
